{"source": "ChEMBL document CHEMBL1123267", "about": "“Synthesis and radioprotective activity of new cysteamine and cystamine derivatives” (J Med Chem, 1986)", "key": {"[1]": {"assay": "Lethal dose in mice (LD50)", "type": "toxicity, organism-based", "settings": "mouse, in vivo", "in_short": "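Compounds were dissolved in distilled water and the dose range was set in a preliminary study. Five groups of 10 mice then received different doses within that range. LD50 was derived by Probit analysis.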"}, "[2]": {"test_system": "Mus musculus", "assay": "Radioprotective effects in mice when administered i.p. at 50% LD50, 15 min prior to whole body radiation.", "type": "functional", "in_short": "(§1)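 Mice in groups of 20 were given the compound i.p., dissolved in distilled water. Whole-body irradiation was from a 60Co γ source at 0.65 Gy/min. First dose was the control LD100/30 days (9 Gy males, 9.5 Gy females) or that dose + 2 Gy, then a dose series. Irradiation LD50/30-day was found by the Karber method. DRF = treated LD50/30 ÷ solvent-control LD50/30.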"}, "[3]": {"test_system": "Mus musculus", "assay": "Radioprotective effects in mice when administered i.p. at 12.5% LD50, 15 min prior to whole body radiation.", "type": "functional", "in_short": "as §1"}, "[4]": {"test_system": "Mus musculus", "assay": "Radioprotective effects in mice when administered i.p. at 50% LD50, 2 hr prior to whole body radiation.", "type": "functional", "in_short": "as §1"}, "[5]": {"test_system": "Mus musculus", "assay": "Compound was tested for radioprotective activity when injected intraperitoneally with a dose equal to one-eighth of its LD50, 15 min before whole-body irradiation.", "type": "functional", "in_short": "as §1"}}}
{"smiles": "Br.CC(C)(C)C(=O)SCCNC(=O)CN", "values": [{"measurement": "LD50", "setting": "[1]", "value": 1200, "unit": "mg/kg"}, {"measurement": "DRF", "setting": "[2]", "value": 1.05}, {"measurement": "DRF", "setting": "[3]", "value": 1}, {"measurement": "DRF", "setting": "[4]", "value": 1}]}
{"smiles": "Br.Br.NCC(=O)NCCSSCCNC(=O)CN", "values": [{"measurement": "LD50", "setting": "[1]", "value": 1500, "unit": "mg/kg"}, {"measurement": "DRF", "setting": "[2]", "value": 1.4}, {"measurement": "DRF", "setting": "[3]", "value": 1}, {"measurement": "DRF", "setting": "[4]", "value": 1}]}
{"smiles": "NCC(=O)NCCSSCCNC(=O)CN.O=C(O)C(F)(F)F.O=C(O)C(F)(F)F", "values": [{"measurement": "LD50", "setting": "[1]", "value": 1500, "unit": "mg/kg"}, {"measurement": "DRF", "setting": "[2]", "value": 1.55}, {"measurement": "DRF", "setting": "[3]", "value": 1.2}, {"measurement": "DRF", "setting": "[4]", "value": 1.1}]}
{"smiles": "NCCCNCCSP(=O)(O)O", "note": "[AMIFOSTINE]", "values": [{"measurement": "LD50", "setting": "[1]", "value": 950, "unit": "mg/kg"}, {"measurement": "DRF", "setting": "[2]", "value": 2.7}, {"measurement": "DRF", "setting": "[3]", "value": 1.5}, {"measurement": "DRF", "setting": "[4]", "value": ">1.3"}]}
{"smiles": "Br.CC(=O)SCCNC(=O)CCCN", "values": [{"measurement": "LD50", "setting": "[1]", "value": 800, "unit": "mg/kg"}, {"measurement": "DRF", "setting": "[2]", "value": 1.1}, {"measurement": "DRF", "setting": "[3]", "value": 1}]}
{"smiles": "Br.Br.NCCCC(=O)NCCSSCCNC(=O)CCCN", "values": [{"measurement": "LD50", "setting": "[1]", "value": 300, "unit": "mg/kg"}, {"measurement": "DRF", "setting": "[2]", "value": 1}, {"measurement": "DRF", "setting": "[3]", "value": 1}, {"measurement": "DRF", "setting": "[4]", "value": 1}]}
{"smiles": "Br.CC(=O)NCCSC(=O)CN", "values": [{"measurement": "LD50", "setting": "[1]", "value": 600, "unit": "mg/kg"}, {"measurement": "DRF", "setting": "[2]", "value": 1.1}, {"measurement": "DRF", "setting": "[3]", "value": 1}, {"measurement": "DRF", "setting": "[4]", "value": 1}]}
{"smiles": "NCC(=O)NCCSC(=O)C(Cl)(Cl)Cl.O=C(O)C(F)(F)F", "values": [{"measurement": "LD50", "setting": "[1]", "value": 700, "unit": "mg/kg"}, {"measurement": "DRF", "setting": "[2]", "value": 1.05}, {"measurement": "DRF", "setting": "[5]", "value": 1}, {"measurement": "DRF", "setting": "[4]", "value": 1}]}
{"smiles": "CC(=O)NCCSC(=O)CN.O=C(O)C(F)(F)F", "values": [{"measurement": "LD50", "setting": "[1]", "value": 1000, "unit": "mg/kg"}, {"measurement": "DRF", "setting": "[2]", "value": 1.2}, {"measurement": "DRF", "setting": "[3]", "value": 1}, {"measurement": "DRF", "setting": "[4]", "value": 1}]}
{"smiles": "Br.CC(=O)SCCNC(=O)CN", "values": [{"measurement": "LD50", "setting": "[1]", "value": 1500, "unit": "mg/kg"}, {"measurement": "DRF", "setting": "[2]", "value": 1.4}, {"measurement": "DRF", "setting": "[3]", "value": 1}, {"measurement": "DRF", "setting": "[4]", "value": 1}]}
{"smiles": "CC(=O)SCCNC(=O)[C@H](C)N.O=C(O)C(F)(F)F", "values": [{"measurement": "LD50", "setting": "[1]", "value": 1250, "unit": "mg/kg"}, {"measurement": "DRF", "setting": "[2]", "value": 1.4}, {"measurement": "DRF", "setting": "[3]", "value": 1}, {"measurement": "DRF", "setting": "[4]", "value": 1}]}
{"smiles": "Br.CC(=O)SCCNC(=O)[C@H](C)N", "values": [{"measurement": "LD50", "setting": "[1]", "value": 1500, "unit": "mg/kg"}, {"measurement": "DRF", "setting": "[2]", "value": 1.4}, {"measurement": "DRF", "setting": "[3]", "value": 1}, {"measurement": "DRF", "setting": "[4]", "value": 1.2}]}
{"smiles": "CC(=O)SCCN.Cl", "values": [{"measurement": "LD50", "setting": "[1]", "value": 500, "unit": "mg/kg"}, {"measurement": "DRF", "setting": "[2]", "value": 1.05}, {"measurement": "DRF", "setting": "[3]", "value": 1}, {"measurement": "DRF", "setting": "[4]", "value": 1.05}]}
{"smiles": "Br.CCC(=O)SCCNC(=O)CN", "values": [{"measurement": "LD50", "setting": "[1]", "value": 1500, "unit": "mg/kg"}, {"measurement": "DRF", "setting": "[2]", "value": 1.2}, {"measurement": "DRF", "setting": "[3]", "value": 1}, {"measurement": "DRF", "setting": "[4]", "value": 1}]}
{"smiles": "NCC(=O)NCCSC(=O)C(Cl)Cl.O=C(O)C(F)(F)F", "values": [{"measurement": "LD50", "setting": "[1]", "value": 800, "unit": "mg/kg"}, {"measurement": "DRF", "setting": "[2]", "value": 1.1}, {"measurement": "DRF", "setting": "[3]", "value": 1}, {"measurement": "DRF", "setting": "[4]", "value": 1}]}
{"smiles": "C[C@H](N)C(=O)NCCSSCCNC(=O)[C@@H](C)N.O=C(O)C(F)(F)F.O=C(O)C(F)(F)F", "values": [{"measurement": "LD50", "setting": "[1]", "value": 1200, "unit": "mg/kg"}, {"measurement": "DRF", "setting": "[2]", "value": 1.4}, {"measurement": "DRF", "setting": "[3]", "value": 1}, {"measurement": "DRF", "setting": "[4]", "value": 1.1}]}
{"smiles": "Br.Br.NCCC(=O)NCCSSCCNC(=O)CCN", "values": [{"measurement": "LD50", "setting": "[1]", "value": 350, "unit": "mg/kg"}, {"measurement": "DRF", "setting": "[2]", "value": 1}, {"measurement": "DRF", "setting": "[3]", "value": 1}, {"measurement": "DRF", "setting": "[4]", "value": 1}]}
{"smiles": "NCC(=O)NCCSC(=O)CCl.O=C(O)C(F)(F)F", "values": [{"measurement": "LD50", "setting": "[1]", "value": 550, "unit": "mg/kg"}, {"measurement": "DRF", "setting": "[2]", "value": 1}, {"measurement": "DRF", "setting": "[3]", "value": 1}, {"measurement": "DRF", "setting": "[4]", "value": 1}]}
{"smiles": "Br.CC(=O)SCCNC(=O)CCN", "values": [{"measurement": "LD50", "setting": "[1]", "value": 400, "unit": "mg/kg"}, {"measurement": "DRF", "setting": "[2]", "value": 1}, {"measurement": "DRF", "setting": "[3]", "value": 1}, {"measurement": "DRF", "setting": "[4]", "value": 1}]}
{"smiles": "CC(=O)SCCNC(=O)CN.O=C(O)C(F)(F)F", "values": [{"measurement": "LD50", "setting": "[1]", "value": 1500, "unit": "mg/kg"}, {"measurement": "DRF", "setting": "[2]", "value": 1.4}, {"measurement": "DRF", "setting": "[3]", "value": 1}, {"measurement": "DRF", "setting": "[4]", "value": 1}]}
{"smiles": "Br.Br.C[C@H](N)C(=O)NCCSSCCNC(=O)[C@@H](C)N", "values": [{"measurement": "LD50", "setting": "[1]", "value": 800, "unit": "mg/kg"}, {"measurement": "DRF", "setting": "[2]", "value": 1}, {"measurement": "DRF", "setting": "[3]", "value": 1}, {"measurement": "DRF", "setting": "[4]", "value": 1}]}
